Measured values gathered from unrelated publications.
Each line is one published result; the experiments were not run side by side.

The Cmax of `Cc1c(C(=O)NN2CCCCC2)nc(-c2ccc(Cl)cc2Cl)n1-c1ccc(OS(=O)(=O)CCC(F)(F)F)cc1` is reported as 1.2 µM (mouse, plasma; oral, 20 µmol/kg, single dose).
For `COC(=O)CN(CCCc1ccccc1)CC(=O)N[C@@H](Cc1c[nH]cn1)c1nc(C)no1`, the Cmax was 1000 ng/mL (male C57BL/6 mouse, plasma; intraperitoneal, 30 mg/kg).
`CC(C)(C)c1cc(NC(=O)Nc2ccc(Oc3ccnc4[nH]c(=O)cnc34)cc2F)n(-c2ccccc2)n1` gave a Cmax of 38.1 µM (BALB/c mouse, plasma; intravenous, 2 mg/kg).
`O=C(CCCCCC(=O)NN=Cc1ccc(-c2ccccc2)cc1)NO` has a Cmax of 0.06 µM (C57BL/6 mouse, brain; intraperitoneal, 25 mg/kg, single dose).
For `CCn1ncc2c(Nc3ccc(OC(F)(F)F)cc3)ncnc21`, the Cmax was 263 ng/mL (male BALB/c mouse, plasma; oral, 20 mg/kg).
The Cmax of `COc1ccc([C@@]23Oc4cc(OC)cc(OC)c4[C@]2(O)[C@H](O)[C@H](C(=O)N(C)C)[C@H]3c2ccccc2)cc1` is reported as roughly 0.8 µM (mouse, plasma; oral, 5 mg/kg).
`CC(C)(O)c1cn(-c2ccc(-c3cc(F)c(CO)c(S(C)(=O)=O)c3)cc2F)c(C(C)(C)c2c(Cl)cccc2Cl)n1` gave a Cmax of 0.71 µM (male C57BL/6 mouse, serum; oral, 10 mg/kg).
For `C=CC(=O)N1CC2CC(n3nc(-c4ccc(C(=O)Nc5ccccn5)cc4)c4c(N)ncnc43)CC2C1` (stereo not drawn), the Cmax was 429 ng/mL (SCID mouse, plasma; oral, 5 mg/kg).
With `CN1CCN(C(=O)CN[C@@H]2C[C@H]2c2ccc(OCc3ccccc3)cc2)CC1` the Cmax was 542 ng/mL (mouse, plasma; intraperitoneal, 10 mg/kg).
The Cmax of `CNC(=O)[C@H](Cc1c[nH]cn1)NC(=O)CN(CCCc1ccccc1)CC(=O)OC` is reported as 3800 ng/mL (male C57BL/6 mouse, plasma; intraperitoneal, 30 mg/kg).
The Cmax of `CC(=O)O[C@H]1C(=O)[C@@]2(C)[C@H]([C@H](OC(=O)c3ccccc3)[C@]3(O)C[C@H](OC(=O)[C@H](O)[C@@H](NC(=O)c4ccccc4)c4ccccc4)C(C)=C1C3(C)C)[C@]1(OC(C)=O)CO[C@@H]1C[C@@H]2O` is reported as 3700 ng/g (SCID mouse, tumour; intraperitoneal, 10 mg/kg, single dose, tumour-bearing).
`COc1nc(-c2cc(C)c(N[C@@H](C)c3c(F)cc(F)cc3F)nn2)ccc1-n1cnc(C)c1` has a Cmax of 858 ng/mL (male CD-1 mouse, plasma; intravenous, 1 mg/kg, single dose).
With `Cn1cnc2c(F)c(Nc3ccc(Br)cc3Cl)c(C(=O)NOCCO)cc21` the Cmax was 1440 ng/g (nude mouse, liver; oral, 10 mg/kg, single dose, tumour-bearing).
`COc1ccc2c3c1O[C@H]1C[C@@H](OC(=O)c4ccccc4)C=C[C@@]31CCN(C)C2` has a Cmax of 4810 ng/g (mouse, brain; intravenous, 3 mg/kg).
For `NC[C@@H]1O[C@H](O[C@H]2[C@@H](O)[C@H](O[C@@H]3[C@@H](O)[C@H](N)C[C@H](N)[C@H]3O[C@H]3O[C@H](CO)[C@@H](O)[C@H](O)[C@H]3N)O[C@@H]2CO)[C@H](N)[C@@H](O)[C@@H]1O`, the Cmax was 690 ng/mL (male BALB/c mouse, plasma; oral, 500 mg/kg).
For `O=C(NO)c1ccc(CN(c2cnccn2)c2cnccn2)cc1`, the Cmax was 300 ng/mL (male C57BL/6 mouse, plasma; oral, 200 mg/kg, multiple doses, once daily, tumour-bearing).
With `COc1ccc2nc(-c3ccccn3)c(N(C)c3ccc(F)cc3)n2c1` the Cmax was 1440 ng/mL (male CD-1 mouse, plasma; oral, 50 mg/kg, fasted).
`Cc1nc(-c2cnc(NC(C)C)n(C)c2=O)ccc1Oc1ccnc(-c2cnn(C)c2)c1` gave a Cmax of 9360 ng/mL (female mouse, plasma; oral, 15 mg/kg, single dose).
With `CC[C@H](C)[C@@H]1NC(=O)[C@@](C)(NC(=O)[C@H](CCCNC(=N)N)NC(=O)[C@H](CC(C)C)NC(=O)[C@@H](NC(=O)[C@H](CCC(N)=O)NC(=O)[C@H](CC(C)C)NC(C)=O)[C@@H](C)O)CCCC=CCCC[C@@](C)(C(=O)N[C@@H](CC(C)C)C(=O)N[C@@H](Cc2ccc3ccccc3c2)C(N)=O)NC(=O)[C@H](CCCNC(=N)N)NC(=O)[C@H](CCC(N)=O)NC1=O` the Cmax was 41 µM (male BALB/c mouse, plasma; intravenous, 5 mg/kg).
`Cc1cc(Nc2ccc(S(F)(F)(F)(F)F)cc2)n2ncnc2n1` gave a Cmax of 59 µM (male Swiss mouse, plasma; oral, 100 mg/kg, single dose).
`CCN1CCN(Cc2cc(NC(=O)c3ccc(C)c(-c4ccc5nc(NC(=O)C6CC6)cn5n4)c3)cc(C(F)(F)F)c2)CC1` gave a Cmax of 340 ng/mL (Swiss mouse, plasma; intraperitoneal, 3 mg/kg).
With `CS(=O)(=O)CCNCc1ccc(-c2ccc3ncnc(Nc4ccc(OCc5cccc(F)c5)c(Cl)c4)c3c2)o1` the Cmax was 16600 ng/mL (nude mouse, plasma; oral, 200 mg/kg, single dose).
The Cmax of `CC(C)(O)c1cn(-c2ccc(-c3cccc(S(C)(=O)=O)c3)cc2)c(C(C)(C)c2ccccc2Cl)n1` is reported as 15 µM (male C57BL/6 mouse, serum; oral, 10 mg/kg).
`CCc1ccc(Cc2cc([C@@H]3O[C@H](CO)[C@@H](O)[C@H](O)[C@H]3O)cc3c2CCC3)cc1` has a Cmax of 1300 ng/mL (male C57BL/6 mouse, plasma; intravenous, 1 mg/kg).
`CNCCN(C)c1cc(C#N)cc(CCc2cc(C)cc(N)n2)c1` gave a Cmax of 50.8 ng/mL (male BALB/c mouse, plasma; oral, 10 mg/kg).
For `COc1ccc2nccc(N3CCc4c(cc(Cn5ccnc5)cc4-c4cn(C)nc4C(F)(F)F)C3=O)c2c1`, the Cmax was 1150 ng/mL (male CD-1 mouse, plasma; oral, 10 mg/kg).
The Cmax of `COc1nc(-c2cc(C)c(N[C@@H](C)c3ccc(F)cc3)nn2)ccc1-n1cnc(C)c1` is reported as 1530 ng/mL (male CD-1 mouse, plasma; oral, 5 mg/kg, single dose).
For `COc1ccc(C(O)COc2ccc(-c3csc(-c4ccc(OCC(O)c5ccc(OC)c(OC)c5)cc4)n3)cc2)cc1OC` (stereo not drawn), the Cmax was 7680 ng/mL (C57BL/6 mouse, plasma; oral, 75 mg/kg).
`Cc1c2c(n(-c3ccc(F)cc3Cl)c1-c1ccc(OS(=O)(=O)CCC(F)(F)F)cc1)CCN(N1CCCCC1)C2=O` has a Cmax of 0.04 µM (mouse, plasma; oral, 6 µmol/kg, single dose).
The Cmax of `NC1(C(=O)N[C@@H](CCO)c2ccc(Cl)cc2)CCN(c2ncnc3[nH]ccc23)CC1` is reported as roughly 8 µM (male Swiss mouse, plasma; intraperitoneal, 25 mg/kg, single dose).
`CSc1cc(Oc2ccnc3[nH]c(=O)cnc23)ccc1NC(=O)Nc1cc(C(C)(C)C)nn1-c1ccccc1` has a Cmax of 29.8 µM (BALB/c mouse, plasma; intravenous, 2 mg/kg).
With `Cc1ccc2cncc(N3CCc4c(cc(Cn5ccnc5)cc4-c4cn(C)nc4C(F)(F)F)C3=O)c2c1` the Cmax was 6580 ng/mL (male CD-1 mouse, plasma; oral, 50 mg/kg).
For `Cc1ccc(NC(=O)c2ccc(CN3CCN(C)CC3)cc2)cc1Nc1nccc(-c2cncc(-c3oncc3C)c2)n1`, the Cmax was 5060 ng/mL (male C57BL/6 mouse, plasma; oral, 100 mg/kg/day).
With `COc1cc2c(Nc3ccc(Cl)c(Cl)c3F)ncnc2cc1OC[C@@H]1C[C@@H]2CN(C)C[C@@H]2C1` the Cmax was 3780 ng/mL (FVB mouse, plasma; oral, 70 mg/kg, single dose).
`CC(C)(C)c1ccc(O)c(CN(Cc2cc(C(C)(C)C)ccc2O)C2CCC(NC(N)=O)CC2)c1` (stereo not drawn) has a Cmax of 1610 ng/g (male C57BL/6 mouse, brain; intraperitoneal, 25 mg/kg, single dose).
With `CC=Cc1ccc(O)c(OC)c1` the Cmax was 4340 ng/g (mouse, brain; intranasal, 100 mg/kg).
For `CC1(C)CC[C@]2(C(=O)O)CC[C@]3(C)C(=CC[C@@H]4[C@@]5(C)C[C@@H](O)[C@H](OC(=O)/C=C/c6ccc(O)cc6)C(C)(C)[C@@H]5CC[C@]43C)[C@@H]2C1` (relative stereo), the Cmax was 1.75 µM (mouse, brain; intraperitoneal, 85 µmol/kg, single dose).
`COc1nc(-c2cc(C)c(N[C@@H](C)c3cc(F)cc(F)c3)nn2)ccc1-n1cnc(C)c1` has a Cmax of 1180 ng/mL (male CD-1 mouse, plasma; oral, 5 mg/kg, single dose).
For `CNC(=O)c1cc(Oc2ccc(NC(=O)Nc3ccc(Cl)c(C(F)(F)F)c3)c(F)c2)cc[n+]1[O-]`, the Cmax was 360 ng/mL (mouse, plasma; oral, 10 mg/kg, single dose).
For `CCc1cc(C(=O)NC)c2nccc(N3CCc4c(cc(Cn5ccnc5)cc4-c4cn(C)nc4C(F)(F)F)C3=O)c2c1`, the Cmax was 131000 ng/mL (male CD-1 mouse, plasma; oral, 150 mg/kg).
The Cmax of `CCOc1ccc(Cc2cc([C@@H]3O[C@H](CO)[C@@H](O)[C@H](O)[C@H]3O)ccc2Cl)cc1` is reported as 1170 ng/mL (male C57BL/6 mouse, plasma; intravenous, 1 mg/kg).
`OC[C@H]1O[C@@H](c2ccc(Cl)c(Cc3ccc(O[C@H]4CCOC4)cc3)c2)[C@H](O)[C@@H](O)[C@@H]1O` gave a Cmax of 2460 ng/mL (CD-1 mouse, plasma; oral, 10 mg/kg).
The Cmax of `CNC(=O)c1cc(OC)cc2c(N3CCc4c(cc(Cn5ccnc5)cc4-c4cn(C)nc4C(F)(F)F)C3=O)ccnc12` is reported as 46100 ng/mL (male CD-1 mouse, plasma; oral, 50 mg/kg).
For `CN1CCC[C@H](CN2c3ccccc3Sc3ccccc32)C1.Cl`, the Cmax was 1180 ng/mL (mouse, plasma; oral, 64 mg/kg, single dose).
The Cmax of `CN1CCN(C(=O)c2cc3c(Nc4ccc(OC(F)(F)F)cc4)ncnc3s2)CC1` is reported as 1090 ng/mL (male BALB/c mouse, plasma; oral, 20 mg/kg).
For `CN1C(=O)c2ccccc2[S@+]([O-])c2ccc(C(=O)NCCc3cccs3)cc21`, the Cmax was 8280 ng/mL (male C57BL/6 mouse, plasma; intraperitoneal, 30 mg/kg, single dose).
`CCc1cc(OC)c2nccc(N3CCc4c(cc(Cn5ccnc5)cc4-c4cn(C)nc4C(F)(F)F)C3=O)c2c1` has a Cmax of 29000 ng/mL (male CD-1 mouse, plasma; oral, 50 mg/kg).
`COc1cc(C(=O)N2CCC(N3CCN(C)CC3)CC2)ccc1Nc1ncc2c(n1)N(C)c1ccccc1C(=O)N2C` gave a Cmax of 1620 ng/mL (mouse, plasma; oral, 10 mg/kg).
